This passage reports Activity and Time results from ChEMBL document CHEMBL1151458, “Comparative analysis of the bactericidal activities of amphibian peptide analogues against multidrug-resistant nosocomial bacterial strains” (2008).

The test system of assay [1] is Pseudomonas aeruginosa. Briefly: Bactericidal activity against Pseudomonas aeruginosa isolate 2 with AMP-CFZ-CIP-CTX-CXM-GEN-LVX-IPM-MEM-SXT-TET resistance phenotype assessed as concentration required for >= 3 log10 CFU/ml reduction in viable bacteria in sodium phosphate buffer at pH 7.4 after 1.5 hrs by liquid microdilution assay. It counts as functional. In short, it runs like this: (§1)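 Clinical multidrug-resistant isolates grown to mid-log in tryptone soy broth and stored frozen. Exponential cells resuspended in 10 mM sodium phosphate buffer, pH 7.4, at 1 × 10^7 CFU/ml; 10 μl incubated with graded peptide concentrations in 100 μl at 37°C for 1.5 h. Plated on tryptone soy agar, CFU read after 24 h at 37°C. Peptide stocks in 20% ethanol.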
(Broth dilution looks for growth in wells or tubes with falling amounts of substance.)

For assay [2], the system named is Pseudomonas aeruginosa. Put plainly: Bactericidal activity against Pseudomonas aeruginosa isolate 3 with AMP-CFZ-CTX-CIP-GEN-IPM-LVX-SXT-TET-TOB resistance phenotype assessed as concentration required for >= 3 log10 CFU/ml reduction in viable bacteria in sodium phosphate buffer at pH 7.4 after 1.5 hrs by liquid microdilution assay. It counts as functional. In short, it runs like this: as §1

Assay [3] relates to Staphylococcus aureus. Put plainly: Bactericidal activity against Staphylococcus aureus isolate 1 with AMC-AMP-CIP-ERY-GEN-OXA-RIF resistance phenotype assessed as concentration required for >= 3 log10 CFU/ml reduction in viable bacteria in 20% heat-inactivated human serum after 1.5 hrs by liquid microdilution assay. It counts as functional. In short, it runs like this:
(§2)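 The buffer microdilution kill assay (1 × 10^7 CFU/ml mid-log cells, 10 μl in 100 μl, 37°C, 1.5 h, CFU on tryptone soy agar after 24 h) with serum added to 20% or 40% final. Serum was pooled from five healthy donors, clotted at room temperature, spun at 300 × g and heat-inactivated at 56°C for 30 min.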

For assay [4], the system named is Stenotrophomonas maltophilia. Put plainly: Bactericidal activity against Stenotrophomonas maltophilia isolate 2 with AMK-CIP-CTX-IPM-MEM-SAM-TZP resistance phenotype assessed as concentration required for >= 3 log10 CFU/ml reduction in viable bacteria in 20% heat-inactivated human serum after 1.5 hrs by liquid microdilution assay. It counts as functional. In a few lines:
as §2

The test system of assay [5] is Acinetobacter baumannii. Put plainly: Bactericidal activity against Acinetobacter baumannii isolate 3 with AMP-AMC-CFZ-CIP-IPM-SXT-TET-TOB resistance phenotype assessed as concentration required for >= 3 log10 CFU/ml reduction in viable bacteria in 20% heat-inactivated human serum after 1.5 hrs by liquid microdilution assay. The format is functional. In a few lines:
as §2

For assay [6], the system named is Pseudomonas aeruginosa. Briefly: Bactericidal activity against Pseudomonas aeruginosa isolate 1 with AMP-CFZ-CIP-CTX-CXM-GEN-LVX-SXT-TET resistance phenotype assessed as concentration required for >= 3 log10 CFU/ml reduction in viable bacteria in 20% heat-inactivated human serum after 1.5 hrs by liquid microdilution assay. The format is functional. In short, it runs like this: as §2

For assay [7], the system named is Stenotrophomonas maltophilia. Put plainly: Bactericidal activity against Stenotrophomonas maltophilia isolate 2 with AMK-CIP-CTX-IPM-MEM-SAM-TZP resistance phenotype assessed as concentration required for >= 3 log10 CFU/ml reduction in viable bacteria in 40% heat-inactivated human serum after 1.5 hrs by liquid microdilution assay. The format is functional. In a few lines:
as §2

Assay [8] has as its system Acinetobacter baumannii. Briefly: Bactericidal activity against Acinetobacter baumannii isolate 3 with AMP-AMC-CFZ-CIP-IPM-SXT-TET-TOB resistance phenotype assessed as concentration required for >= 3 log10 CFU/ml reduction in viable bacteria in 40% heat-inactivated human serum after 1.5 hrs by liquid microdilution assay. The format is functional. In short, it runs like this:
as §2

Assay [9] concerns Pseudomonas aeruginosa. Briefly: Bactericidal activity against Pseudomonas aeruginosa isolate 1 with AMP-CFZ-CIP-CTX-CXM-GEN-LVX-SXT-TET resistance phenotype assessed as concentration required for >= 3 log10 CFU/ml reduction in viable bacteria in 40% heat-inactivated human serum after 1.5 hrs by liquid microdilution assay. It counts as functional. In a few lines: as §2
Assay [10] relates to Enterococcus faecium. Briefly: Antimicrobial activity against Enterococcus faecium isolate 3 with AMP-CIP-CTX-ERY-GEN-LVX-SXT-TEC-VAN resistance phenotype at bactericidal concentration within 30 mins. It counts as functional, organism-based. In a few lines: (§3)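 Time-kill in 10 mM sodium phosphate buffer, pH 7.4: 1 × 10^7 CFU/ml mid-log clinical isolate (10 μl) exposed at 37°C to peptide at the 1.5-h bactericidal concentration or twofold that, in 100 μl. Samples taken from 2 min onward, plated on tryptone soy agar, CFU counted after 24 h at 37°C. Killing taken as ≥3 log10 CFU/ml drop.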

Assay [11] relates to Staphylococcus aureus. Briefly: Antimicrobial activity against Staphylococcus aureus isolate 1 with AMC-AMP-CIP-ERY-GEN-OXA-RIF resistance phenotype at twofold the bactericidal concentration within 30 mins. The format is functional, organism-based. In short, it runs like this:
as §3

Assay [12] relates to Stenotrophomonas maltophilia. Briefly: Antimicrobial activity against Stenotrophomonas maltophilia isolate 2 with AMK-CIP-CTX-IPM-MEM-SAM-TZP resistance phenotype assessed as assessed as time to kill at twofold bactericidal concentration. It counts as functional. In a few lines:
as §3

Assay [13] deals with Pseudomonas aeruginosa. Briefly: Antimicrobial activity against Pseudomonas aeruginosa isolate 1 with AMP-CFZ-CIP-CTX-CXM-GEN-LVX-SXT-TET resistance phenotype at bactericidal concentration after 30 mins by time kill assay. The format is functional, organism-based. In a few lines: as §3
The test system of assay [14] is Pseudomonas aeruginosa. Put plainly: Antimicrobial activity against Pseudomonas aeruginosa isolate 1 with AMP-CFZ-CIP-CTX-CXM-GEN-LVX-SXT-TET resistance phenotype at twofold bactericidal concentration after 10 to 30 mins by time kill assay. The format is functional, organism-based. In a few lines:
as §3

The test system of assay [15] is Staphylococcus aureus. Briefly: Antimicrobial activity against Staphylococcus aureus isolate 1 with AMC-AMP-CIP-ERY-GEN-OXA-RIF resistance phenotype at bactericidal concentration within 30 mins. The format is functional, organism-based. In a few lines:
as §3

The subject of assay [16] is Enterococcus faecium. Briefly: Antimicrobial activity against Enterococcus faecium isolate 3 with AMP-CIP-CTX-ERY-GEN-LVX-SXT-TEC-VAN resistance phenotype assessed as time to kill at twofold the bactericidal concentration. It counts as functional, organism-based. In short, it runs like this:
as §3

The test system of assay [17] is Enterococcus faecium. Briefly: Bactericidal activity against Enterococcus faecium isolate 3 with AMP-CIP-CTX-ERY-GEN-LVX-SXT-TEC-VAN resistance phenotype assessed as concentration required for >= 3 log10 CFU/ml reduction in viable bacteria in sodium phosphate buffer at pH 7.4 after 1.5 hrs by liquid microdilution assay. The format is functional. In short, it runs like this:
as §1

Assay [18] concerns Enterococcus faecium. Briefly: Bactericidal activity against Enterococcus faecium isolate 6 with AMP-AMC-CLI-CRO-CTX-CIP-ERY-GEN-KAN-LVX-SXT-VAN resistance phenotype assessed as concentration required for >= 3 log10 CFU/ml reduction in viable bacteria in sodium phosphate buffer at pH 7.4 after 1.5 hrs by liquid microdilution assay. It counts as functional. In short, it runs like this: as §1

Assay [19] relates to Staphylococcus aureus. Briefly: Bactericidal activity against Staphylococcus aureus isolate 1 with AMC-AMP-CIP-ERY-GEN-OXA-RIF resistance phenotype assessed as concentration required for >= 3 log10 CFU/ml reduction in viable bacteria in sodium phosphate buffer at pH 7.4 after 1.5 hrs by liquid microdilution assay. The format is functional. In short, it runs like this: as §1

Assay [20] relates to Stenotrophomonas maltophilia. Briefly: Bactericidal activity against Stenotrophomonas maltophilia isolate 1 with AMK-CIP-CTX-IPM-MEM-SAM-TZP resistance phenotype assessed as concentration required for >= 3 log10 CFU/ml reduction in viable bacteria in sodium phosphate buffer at pH 7.4 after 1.5 hrs by liquid microdilution assay. The format is functional. In a few lines:
as §1

The subject of assay [21] is Stenotrophomonas maltophilia. Briefly: Bactericidal activity against Stenotrophomonas maltophilia isolate 2 with AMK-CIP-CTX-IPM-MEM-SAM-TZP resistance phenotype assessed as concentration required for >= 3 log10 CFU/ml reduction in viable bacteria in sodium phosphate buffer at pH 7.4 after 1.5 hrs by liquid microdilution assay. It counts as functional. In short, it runs like this:
as §1

Assay [22] deals with Stenotrophomonas maltophilia. Put plainly: Bactericidal activity against Stenotrophomonas maltophilia isolate 4 with AMK-CAZ-CIP-FEP-IPM-SAM-TZP resistance phenotype assessed as concentration required for >= 3 log10 CFU/ml reduction in viable bacteria in sodium phosphate buffer at pH 7.4 after 1.5 hrs by liquid microdilution assay. It counts as functional. In a few lines:
as §1

Calls of active or inactive are those of the source. The rule behind the calls is not given here.

Regarding H-GIFSKLAGKKLKNLLISG-NH2, the Activity in the assay on Pseudomonas aeruginosa [1] came out at 1 µM; with Pseudomonas aeruginosa [2], 0.5 µM; in the assay with Staphylococcus aureus [3], 64 µM; in assay [4], 8 µM; in the assay with Acinetobacter baumannii [5] it was 16 µM; in the assay with Pseudomonas aeruginosa [6] it was 4 µM. In addition, the Activity in assay [7] stood at 16 µM; in the assay on Acinetobacter baumannii [8] it was 32 µM; with Pseudomonas aeruginosa [9], 128 µM; with Enterococcus faecium [17], 2 µM; in the assay with Enterococcus faecium [18], 2 µM; in the assay with Staphylococcus aureus [19], 32 µM. Further, the Activity in assay [20], in [21] and in [22] was 0.5 µM each time. The outcome in the assay with Enterococcus faecium [10], with Staphylococcus aureus [11], in the assay with Pseudomonas aeruginosa [13], in the assay on Staphylococcus aureus [15] and in the assay with Enterococcus faecium [16] was inactive. Further, the Time in [12] came to 2 min. Besides, in the assay on Pseudomonas aeruginosa [14], the result was Active.
